Experimental data as given in ChEMBL document CHEMBL4613280, “Development of Pyrazolo[3,4-d]pyrimidine Kinase Inhibitors as Potential Clinical Candidates for Glioblastoma Multiforme” (ACS Med Chem Lett, 2020).
Activity calls are given as the source filed them. The calls are words filed in the database; no cut-off is given here.

Columns and labels:
Homo sapiens [1] = species: Homo sapiens; experiment: Induction of apoptosis in human GCE28 cells assessed as increase in caspase 3/7 activation at 10 uM measured after 48 hrs by CellEvent caspase 3/7 probe based fluorecence analysis; format: functional, cell-based
Outline: (§1)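 Patient-derived GBM cells were exposed to compound diluted in DMEM containing 10% FBS for 48 h. Activated effector caspases-3/7 were then detected with the CellEvent caspase-3/7 fluorescent probe. Data are mean ± SEM of n = 3. Significance was tested by two-way ANOVA with Dunnett's multiple comparisons test.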

Homo sapiens [2] = species: Homo sapiens; experiment: Induction of apoptosis in human GIN8 cells assessed as increase in caspase 3/7 activation at 10 uM measured after 48 hrs by CellEvent caspase 3/7 probe based fluorescence analysis; format: functional, cell-based; outline: as §1
Homo sapiens [3] = species: Homo sapiens; experiment: Induction of apoptosis in human GIN28 cells assessed as increase in caspase 3/7 activation at 10 uM measured after 48 hrs by CellEvent caspase 3/7 probe based fluorescence analysis; format: functional, cell-based; outline: as §1
[4] = Cytotoxicity against human GIN28 cells derived from invasive region of GBM patient assessed as reduction in cell viability measured after 48 hrs by Prestoblue assay; format: functional, cell-based
Outline: (§2)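 Compounds diluted in DMEM containing 10% FBS and applied for 48 h. Viability read by PrestoBlue. IC50 calculated from three independent experiments, mean ± SE. Two-way ANOVA with Dunnett's multiple comparisons test.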

[5] = Synergistic cytotoxicity against human GIN28 cells assessed as combination index measured after 48 hrs in presence of 3-(4-chlorophenyl)-1-(2-chloro-2-phenylethyl)pyrazolo[3,4-d]pyrimidin-4-amine by Chou-Talalay assay; format: functional
Outline: (§3)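 Each drug pair dosed at a 1:1 molar ratio on the GBM lines and incubated 48 h. CI computed from three independent IC50 experiments (n = 3), reported as mean ± SD.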

[6] = Cytotoxicity against human GIN8 cells derived from invasive region of GBM patient assessed as reduction in cell viability measured after 48 hrs by Prestoblue assay; format: functional, cell-based; outline: as §2
[7] = Additive cytotoxicity against human GIN8 cells assessed as combination index measured after 48 hrs in presence of N-(3-bromophenyl)-1-(2-chloro-2-phenylethyl)6(2morpholinoethylsulfanyl)pyrazolo[3,4-d]pyrimidin-4-amine by Chou-Talalay assay; format: functional; outline: as §3
Homo sapiens [8] = species: Homo sapiens; experiment: Induction of apoptosis in human GIN8 cells assessed as increase in caspase 3/7 activation at 12.5 uM measured after 48 hrs by CellEvent caspase 3/7 probe based fluorescence analysis; format: functional, cell-based
Outline: (§4)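 Cells exposed 48 h to compounds diluted in 10% FBS DMEM. Activated caspase-3/7 detected with the CellEvent probe. Staurosporine 10.0 μM served as reference inducer. Mean ± SEM (n = 3). Two-way ANOVA with Dunnett's test.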

[9] = Additive cytotoxicity against human GCE28 cells assessed as combination index measured after 48 hrs in presence of N-(3-bromophenyl)-1-(2-chloro-2-phenylethyl)6(2morpholinoethylsulfanyl)pyrazolo[3,4-d]pyrimidin-4-amine by Chou-Talalay assay; format: functional; outline: as §3
[10] = Additive cytotoxicity against human GIN28 cells assessed as combination index measured after 48 hrs in presence of N-(3-bromophenyl)-1-(2-chloro-2-phenylethyl)6(2morpholinoethylsulfanyl)pyrazolo[3,4-d]pyrimidin-4-amine by Chou-Talalay assay; format: functional; outline: as §3
[11] = target: Serine/threonine-protein kinase Sgk1 (Homo sapiens, UniProt O00141, S422D); experiment: Inhibition of human N-terminal His6-tagged N-truncated human SGK1 harboring S422D mutant expressed in Sf21 cells using Sgktide-peptide as substrate in presence of [gamma-32P]ATP by scintillation counting method
Chain of Serine/threonine-protein kinase Sgk1 (O00141 whole entry S422D, the tested form may be a part): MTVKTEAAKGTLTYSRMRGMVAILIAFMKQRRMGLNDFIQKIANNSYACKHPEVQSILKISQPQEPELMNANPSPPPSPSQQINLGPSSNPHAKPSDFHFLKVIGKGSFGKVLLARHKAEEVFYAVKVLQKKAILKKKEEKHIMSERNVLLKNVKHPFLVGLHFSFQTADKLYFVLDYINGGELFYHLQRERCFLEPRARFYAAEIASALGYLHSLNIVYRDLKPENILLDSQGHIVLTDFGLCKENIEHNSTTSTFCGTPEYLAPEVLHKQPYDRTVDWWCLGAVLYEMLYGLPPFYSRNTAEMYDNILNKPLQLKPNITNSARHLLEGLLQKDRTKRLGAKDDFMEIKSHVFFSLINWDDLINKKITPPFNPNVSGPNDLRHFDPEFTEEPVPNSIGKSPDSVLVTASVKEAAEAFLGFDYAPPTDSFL

[12] = Synergistic cytotoxicity against human GCE28 cells assessed as combination index measured after 48 hrs in presence of 3-(4-chlorophenyl)-1-(2-chloro-2-phenylethyl)pyrazolo[3,4-d]pyrimidin-4-amine by Chou-Talalay assay; format: functional; outline: as §3
[13] = Cytotoxicity against human GCE28 cells derived from central tumor core of GBM patient assessed as reduction in cell viability measured after 48 hrs by Prestoblue assay; format: functional, cell-based; outline: as §2
[14] = Antagonistic cytotoxicity against human GIN8 cells assessed as combination index measured after 48 hrs in presence of 3-(4-chlorophenyl)-1-(2-chloro-2-phenylethyl)pyrazolo[3,4-d]pyrimidin-4-amine by Chou-Talalay assay; format: functional; outline: as §3
Homo sapiens [15] = species: Homo sapiens; experiment: Induction of apoptosis in human GIN28 cells assessed as increase in caspase 3/7 activation at 12.5 uM measured after 48 hrs by CellEvent caspase 3/7 probe based fluorescence analysis; format: functional, cell-based; outline: as §4
Homo sapiens [16] = species: Homo sapiens; experiment: Induction of apoptosis in human GCE28 cells assessed as increase in caspase 3/7 activation at 12.5 uM measured after 48 hrs by CellEvent caspase 3/7 probe based fluorescence analysis; format: functional, cell-based; outline: as §4

| Ki [11] [µM] | Compound | Activity (Homo sapiens [1]) | Activity (Homo sapiens [2]) | Activity (Homo sapiens [3]) | IC50 [4] [µM] | CI [5] | IC50 [6] [µM] | CI [7] | Activity (Homo sapiens [8]) | CI [9] | CI [10] | CI [12] | IC50 [13] [µM] | CI [14] | Activity (Homo sapiens [15]) | Activity (Homo sapiens [16]) |
| --- | --- | --- | --- | --- | --- | --- | --- | --- | --- | --- | --- | --- | --- | --- | --- | --- |
|  | CN[C@@H]1C[C@H]2O[C@@](C)([C@@H]1OC)n1c3ccccc3c3c4c(c5c6ccccc6n2c5c31)C(=O)NC4 | Active | Active | Active |  |  |  |  |  |  |  |  |  |  |  |  |
| 0.6 | OCCNc1nc(NCCc2ccccc2)c2cnn(/C=C/c3ccccc3)c2n1 |  |  |  | 14.4 | 0.57 | 10.5 | 0.99 | Active | 0.97 | 0.9 | 0.46 | 10.7 | 1.13 | inactive | Active |
